Marks after values point to notes of the source that are not given here.
Experiments:
[1] = Phase I SAD/FI/MAD study: adverse events; assay type: in vivo, human
FAAH = target: T1, FAAH (Homo sapiens, UniProt O00519); assay: Leukocyte FAAH activity in participants; assay type: in vivo
T1 sequence (O00519 1-579): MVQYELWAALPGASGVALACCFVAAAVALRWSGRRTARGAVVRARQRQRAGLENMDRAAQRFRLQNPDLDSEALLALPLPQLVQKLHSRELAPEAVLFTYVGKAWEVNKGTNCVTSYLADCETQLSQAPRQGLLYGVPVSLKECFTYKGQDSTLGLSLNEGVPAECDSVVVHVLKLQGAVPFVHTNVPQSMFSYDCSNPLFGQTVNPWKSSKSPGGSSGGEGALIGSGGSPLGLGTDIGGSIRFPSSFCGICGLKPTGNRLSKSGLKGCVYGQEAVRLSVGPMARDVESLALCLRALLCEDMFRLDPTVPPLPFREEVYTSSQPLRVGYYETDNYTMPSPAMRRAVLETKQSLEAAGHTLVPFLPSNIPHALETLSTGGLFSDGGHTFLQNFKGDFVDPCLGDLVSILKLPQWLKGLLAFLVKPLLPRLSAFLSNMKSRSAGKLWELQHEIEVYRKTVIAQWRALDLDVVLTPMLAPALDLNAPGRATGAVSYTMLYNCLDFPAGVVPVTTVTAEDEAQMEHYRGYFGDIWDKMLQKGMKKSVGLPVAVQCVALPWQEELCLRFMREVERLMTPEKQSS
Outline: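 Healthy men and women aged 18–55 years (BMI 19–30 kg/m²) took single oral capsule doses of test compound (0.25–100 mg) or matching placebo in a double-blind design. They fasted at least 8 h before and 1 h after dosing. Leukocyte FAAH activity was followed after dosing and expressed as percent inhibition, judged by visual inspection. Values are means of six participants per group.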

[2] = MAD 50 mg, moderate, serious, participant with fatal outcome

SMILES: CN(C(=O)n1cnc(-c2ccc[n+]([O-])c2)c1)C1CCCCC1 [BIA 10-2474, 3-(1-(cyclohexyl(methyl)carbamoyl)-1H-imidazol-4-yl)pyridine 1-oxide]
- Any AE, n (%) ([1]; 2.5 mg once daily 10 days, N = 6): 1 (16.7%)
- Any AE, n (%) ([1]; 5 mg once daily 10 days, N = 6): 1 (16.7%)
- Any AE, n (%) ([1]; 10 mg once daily 10 days, N = 6): 3 (50%)
- duration of blurred vision ([1]; 10 mg/day, mild): < 2.5 h
- participants with blurred vision ([1]; 10 mg/day, two participants): 2.3%
- Any AE, n (%) ([1]; 20 mg once daily 10 days, N = 6): 4 (66.7%)
- Abdominal pain, No. events ([1]; MAD 50 mg): 1
- Asthenia, No. events ([1]; MAD 50 mg): 1
- Blurred vision, No. events ([1]; MAD 50 mg): 1
- Diarrhea, No. events ([1]; MAD 50 mg): 2
- Dizziness, No. events ([1]; MAD 50 mg): 2
- Nausea, No. events ([1]; MAD 50 mg): 1
- Headache, No. events ([1]; MAD 50 mg, 3 moderate): 2 + 3^#
- Hot Flush, No. events ([1]; MAD 50 mg, moderate): 1^#
- Soft feces, No. events ([1]; MAD 50 mg, moderate): 1^#
- Diplopia, No. events ([1]; MAD 50 mg, moderate, serious): 1^#§
- Transient global amnesia, No. events ([1]; MAD 50 mg, moderate, serious): 1^#§
- Dysarthria, No. events [1, 2]: 1^#§&
- Feeling drunk, No. events [1, 2]: 1^#§&
- Vitreous floaters, No. events ([1]; MAD 50 mg, serious): 1^§*
- Hemiparesis, No. events ([1]; MAD 50 mg, severe, serious): 1^£§
- Nervous system disorder, No. events ([1]; MAD 50 mg, severe, serious, hospitalization): 1^£§H
- participants reporting treatment-emergent adverse effects ([1]; any dose of BIA 10-2474, 15 participants): 17.9%
- participants with CNS (serious) adverse events ([1]; repeated 50 mg (up to day 5), one with fatal outcome): five of six
- participants with headache ([1]; single 40 mg, 10 and 20 mg/day for 10 days, three participants): 3.6%
- Any AE, n (%) ([1]; single dose 0.25 mg, N = 6): 0
- Any AE, n (%) ([1]; single dose 1.25 mg, N = 6): 0
- Any AE, n (%) ([1]; single dose 2.5 mg, N = 6): 1 (16.7%)
- Any AE, n (%) ([1]; single dose 5 mg, N = 6): 0
- Any AE, n (%) ([1]; single dose 10 mg, N = 6): 1 (16.7%)
- Any AE, n (%) ([1]; single dose 20 mg, N = 6): 0
- Any AE, n (%) ([1]; single dose 40 mg (SAD and FI combined), N = 18): 5 (27.8%)
- Any AE, n (%) ([1]; single dose 100 mg, N = 6): 1 (16.7%)
- tolerability ([1]; up to 100 mg single dose and up to 20 mg once daily for 10 days): well tolerated
- apparent maximum FAAH inhibition (FAAH; 5 mg and above, visual inspection): > 97%
- duration of FAAH inhibition by more than 90% (FAAH; doses above 2.5 mg): at least 72 hours
- FAAH activity inhibited (FAAH; doses above 2.5 mg, for at least 72 hours): more than 90%
- FAAH inhibition (FAAH; single dose 0.25 mg, visual inspection): more than 50%
